This is a sample that favours compounds with a hit; in the whole collection about 1.8% have one here.
LEDGF integ inh = blocks HIV-1 LEDGF/p75-dependent DNA integration. TR-FRET IN-LEDGF/p75 DNA integration, Eu/Cy5. inhibition, % at 3.7 µM. 370,000 compounds, 0.64% hits;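 active means inhibition above the screen-wide mean plus 3 SD, cut at about 13% in these data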;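 further: signal is the Cy5 over europium emission ratio at 671 and 618 nm; 0% = plate median of compound wells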
TDP2 inh = TDP2 (human) inhibition, absorbance primary screen; recombinant TDP2, T5PNP hydrolysis, p-nitrophenol absorbance 415 nm; inhibition, % at 12.8 µM; 370,000 compounds, 0.34% hits; AID 720702;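 active means inhibition above the mean of all tested compounds plus 3 SD, set per campaign, cut at about 25% in these data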;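 further: 0% = DMSO with enzyme and 100% = buffer with substrate but no TDP2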
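System – recombinant human TDP2 · Amount – 120 nM TDP2 per well · Buffer or medium – Mg2+-containing Tris-HCl buffer, pH 7.5 · Reagent – T5PNP substrate, 5 mM · Dosing – 12.8 µM single point, 1% DMSO · Incubation – 2 h at 37 °C · Measured by – epi absorbance · Read-out basis – percent inhibition · Benchmarks – high control without enzyme, low control DMSO plus TDP2 · Repeats – singlicate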
MBD2 DNA inh = blocks human MBD2 binding to methylated DNA; TR-FRET, MBD2 binding to methylated oligonucleotide; 370,000 compounds, 0.31% hits; Q9UBB5; AID 686964; inhibition, % at 4.4 µM; in the data active means inhibition above about 13%
Target sequence (Q9UBB5 whole entry, looked up): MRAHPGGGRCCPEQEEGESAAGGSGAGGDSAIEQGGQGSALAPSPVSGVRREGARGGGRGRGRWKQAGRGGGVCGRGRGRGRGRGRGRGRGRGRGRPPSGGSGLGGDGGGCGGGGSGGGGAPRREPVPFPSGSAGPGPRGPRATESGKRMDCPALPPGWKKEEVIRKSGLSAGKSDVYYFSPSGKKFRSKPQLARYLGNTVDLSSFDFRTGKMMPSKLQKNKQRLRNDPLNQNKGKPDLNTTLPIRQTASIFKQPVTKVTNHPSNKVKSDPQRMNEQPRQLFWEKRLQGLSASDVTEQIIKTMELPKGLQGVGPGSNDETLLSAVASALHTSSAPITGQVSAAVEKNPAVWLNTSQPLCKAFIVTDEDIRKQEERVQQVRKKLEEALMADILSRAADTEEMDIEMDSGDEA
CASP6 VEID inh = caspase-6 (human) enzyme inhibition | purified caspase-6, Z-VEID-R110 cleavage fluorescence | AID 686996 | inhibition, % at 12.5 µM | 350,000 compounds, 0.53% hits;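 active means mean inhibition across replicates at least about 35%, with every replicate also reaching that limit, limit read from the data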;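 further: 0% = median of neutral control wells and 100% = no fluorescence left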
UHRF1 binding = human UHRF1 methylated DNA binding inhibitors. UHRF1 binding to methylated oligo, TR-FRET. inhibition, % at 4.4 µM. 370,000 compounds, 0.75% hits. AID 687016; in the data active means inhibition above about 21%;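 further: UHRF1 SRA domain binding a hemimethylated CpG hairpin DNA probe; 0% = median of test compound wells and 100% = reference inhibitor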
NSD2 HMT inh = blocks human histone methyltransferase NSD2; O96028; NSD2 peptide methylation, AlphaScreen, 120 min; inhibition, % at 12.5 µM; 310,000 compounds, 0.54% hits; AID 743445; in the data active means inhibition above about 50%
TDP2 confirm = human TDP2 inhibition, confirmation; inhibition, % at 12.8 µM; recombinant human TDP2, absorbance read-out; shares compounds with TDP2 inh; 1,100 compounds, 22% hits; in the data active means inhibition above about 25%;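 further: 0% = vehicle with enzyme and 100% = no enzyme buffer only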
* = called active by the depositor; . = no result shown.

SMILES	LEDGF integ inh	TDP2 inh	MBD2 DNA inh	CASP6 VEID inh	UHRF1 binding	NSD2 HMT inh	TDP2 confirm
CCCCN(C(=O)c1ccccc1OCc1ccc(F)cc1)c1c(N)n(CCC)c(=O)[nH]c1=O	-4	-4	-1	-4	2	1	.
CCS(=O)(=O)N1CCCCN2[C@H](CO)[C@@H](c3ccc(C#Cc4ccccc4OC)cc3)[C@H]2C1	.	.	.	-1	.	.	.
CC(C)CC(=O)N1CCN(Cc2ccc(C(F)(F)F)cc2)CC1	-1	30*	2	-3	0	-1	12
CS(=O)(=O)c1cccc(C(=O)Nc2cccc(-c3nc4ccccc4[nH]3)c2)c1	2	25*	3	3	21*	1	7
Cc1[nH]n(-c2ccccc2)c(=O)c1S(=O)(=O)c1ccccc1	-1	49*	-5	.	-3	9	18
Cc1ccc(CNc2ccc(N3CCOCC3)cc2)cc1	7	23	-6	1	0	12	.
Cc1c(O)ccc2c(CC(=O)N[C@@H](Cc3ccc(O)cc3)C(=O)O)cc(=O)oc12	1	31*	3	-1	-4	-1	4
CCOc1ccccc1NC(=O)c1cc(S(=O)(=O)NCc2ccco2)ccc1F	-3	26*	3	0	1	-1	-10
Cc1ccc(NC(=O)CN2C(=O)NC3(CCc4ccccc43)C2=O)cc1S(=O)(=O)N1CCCCC1 (stereo not drawn)	3	90*	2	9	-2	22	-13
COc1ccc(Cc2nc3ccc(C(=O)N4CCCCC4CCO)cc3o2)cc1 (stereo not drawn)	-3	25*	3	1	-3	1	10
Cc1nn(-c2cccc(Cl)c2)c2c1C(c1cccnc1)C(C#N)=C(N)O2 (stereo not drawn)	2	60*	-3	.	12	0	7
COc1cc(C2C(C#N)=C(N)Oc3n[nH]c(-c4cccnc4)c32)ccc1OCC(N)=O (stereo not drawn)	9	52*	-12	-1	-7	2	-3
O=C1C(Cl)=C(NCc2ccco2)C(=O)c2ccccc21	10	35*	-22	99*	-15	71*	24
CCN1CCN(C(C)C(=O)NC2CCCCC2)CC1 (stereo not drawn)	7	27*	0	-3	1	5	8
O=C(NCC1CC1)[C@@H]1[C@@H](CO)[C@@H]2Cn3c(cccc3=O)[C@H]1N2C(=O)c1ccccc1	.	.	.	1	.	.	.
COC(=O)C1=CN(Cc2ccccc2)C=C(C(=O)OC)C1c1ccc(OC)c(OC)c1	-1	26*	3	-1	-4	-30	5
COc1ccc(Sc2ccccc2CN(C)C)cc1OC	3	-3	-1	.	2	16	.
CN1c2ccc(C#Cc3cccnc3)cc2[C@@H]2[C@@H](CCN2C(=O)C2CCC2)[C@H]1CO	.	.	.	2	.	.	.
C[C@H](NC(=O)[C@H]1N[C@H]2c3ccc(C4=CCCC4)c(=O)n3C[C@H]2[C@@H]1CO)c1ccccc1	.	.	.	2	.	.	.
N#C[C@H]1[C@H](c2ccc(C#CC3CCCCC3)cc2)[C@H](CO)N1C(=O)Cc1ccccn1	.	.	.	-2	.	.	.
CCOc1ccccc1N1C(=O)CC(Nc2ccc(N3CCOCC3)cc2)C1=O (stereo not drawn)	11	22	2	8	-2	8	.
Cc1ccccc1NC1C=CS(=O)(=O)C1 (stereo not drawn)	-1	1	-1	.	-1	1	.
COc1ccc(NC(=S)N2CCC(NC(=O)c3cccc(C)c3)CC2)cc1	-3	29*	3	-2	-5	3	3
O=C(CNC(=O)c1ccc([N+](=O)[O-])cc1)N/N=C/c1c[nH]c2ccccc12	3	27*	-4	5	-3	10	3
COc1ccc2nc(SCC(=O)NCc3ccccc3)[nH]c2c1	0	60*	4	4	8	-2	-2
SMILES	LEDGF integ inh	TDP2 inh	MBD2 DNA inh	CASP6 VEID inh	UHRF1 binding	NSD2 HMT inh	TDP2 confirm
CC(=O)N1CCc2nc3ccccc3cc21	1	2	1	0	-5	-1	.
O=C(Nc1ccc2c(c1)oc1ccccc12)C1CC1	-2	6	1	.	-2	-1	.
O=[N+]([O-])c1ccc(Nc2ccccc2)c2nonc12	1	26*	-24	8	-28	24	8
COC(=O)c1cc(NC(=O)c2cc3ccccc3o2)cc(C(=O)OC)c1	2	26*	-7	3	-1	-4	1
CCCCOC(=O)C1=C(C)NC2(O)c3ccccc3C(=O)C12O (stereo not drawn)	3	61*	-9	.	-5	10	25*
O=C(O)/C=C/C(=O)Nc1ccc(O)cc1	14*	34*	-3	24	-5	-3	31*
CCOC(=O)c1c(-c2ccc(Cl)cc2)csc1NC(=O)CNCc1ccco1	4	32*	-3	1	-2	-2	8
Cc1ccc(/C(N)=N/OC(=O)Cc2cccs2)cc1	-2	1	-3	.	0	1	.
COCC(=O)N1[C@H](C#N)[C@@H](c2ccccc2-c2cccc(C)c2)[C@@H]1CO	.	.	.	-1	.	.	.
C/C=C/c1ccc2c(c1)O[C@@H](CN(C)C(=O)C1CCOCC1)[C@H](C)CN([C@@H](C)CO)S2(=O)=O	.	.	.	-1	.	.	.
CSc1nc2ccsc2c(=O)n1-c1ccccn1	1	60*	2	1	0	1	9
CO[C@@H]1CN(C)C(=O)c2cc(NC(=O)NC(C)C)ccc2OC[C@H](C)N(Cc2ccccn2)C[C@@H]1C	.	.	.	0	.	.	.
CCc1sc(C(=O)NCCc2ccc(S(N)(=O)=O)cc2)cc1C	0	6	8	3	0	28	.
CCOc1ccc(S(=O)(=O)NCc2cccnc2)cc1	7	4	-5	-2	-2	-3	.
C[C@H](CO)N1C[C@H](C)[C@H](CN(C)S(=O)(=O)c2ccc(F)cc2)Oc2ccc(NC(=O)NC3CCCCC3)cc2CC1=O	.	.	.	0	.	.	.
NS(=O)(=O)c1ccc(-c2ccc(/C=C3\SC(=S)N(C4CCS(=O)(=O)C4)C3=O)o2)cc1 (stereo not drawn)	6	29*	2	12	1	-1	-1
C[C@@H]1CCCCO[C@@H](CN(C)Cc2ccncc2)[C@H](C)CN([C@@H](C)CO)C(=O)c2cc(NS(=O)(=O)c3cn(C)cn3)ccc2O1	.	.	.	-1	.	.	.
CCn1cc(S(=O)(=O)Nc2ncccn2)cn1	1	25*	-6	-3	-2	-7	1
O=C(O)c1cc([N+](=O)[O-])ccc1NCCO	-6	-3	-2	.	1	4	.

From PubChem
